The values that follow come from ChEMBL document CHEMBL4190262, “Tuning of β-glucosidase and α-galactosidase inhibition by generation and in situ screening of a library of pyrrolidine-triazole hybrid molecules” (Eur J Med Chem, 2017).

In assay [1] the target is Alpha-galactosidase (Coffea arabica) (UniProt Q42656). Briefly: Inhibition of coffee beans alpha-galactosidase at 1 mM using p-nitrophenyl glycopyranoside preincubated for 5 mins followed by substrate addition measured after 20 mins by visible absorption spectroscopic method relative to control. In a few lines:
(§1)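 Test compound at 1 mM in well. Mix: 0.01–0.5 units/mL enzyme plus 10 mM p-nitrophenyl glycopyranoside (aqueous solution), buffered to the enzyme's optimal pH. Enzyme and inhibitor preincubated 5 min at rt. Substrate then added and incubated 20 min at 37 °C. Stopped with sodium borate (pH 9.8). p-Nitrophenolate read at 405 nm. Duplicates averaged.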

Assay [2] deals with T1, Alpha-mannosidase (Canavalia ensiformis) (UniProt C0HJB3).
T1 sequence (whole entry): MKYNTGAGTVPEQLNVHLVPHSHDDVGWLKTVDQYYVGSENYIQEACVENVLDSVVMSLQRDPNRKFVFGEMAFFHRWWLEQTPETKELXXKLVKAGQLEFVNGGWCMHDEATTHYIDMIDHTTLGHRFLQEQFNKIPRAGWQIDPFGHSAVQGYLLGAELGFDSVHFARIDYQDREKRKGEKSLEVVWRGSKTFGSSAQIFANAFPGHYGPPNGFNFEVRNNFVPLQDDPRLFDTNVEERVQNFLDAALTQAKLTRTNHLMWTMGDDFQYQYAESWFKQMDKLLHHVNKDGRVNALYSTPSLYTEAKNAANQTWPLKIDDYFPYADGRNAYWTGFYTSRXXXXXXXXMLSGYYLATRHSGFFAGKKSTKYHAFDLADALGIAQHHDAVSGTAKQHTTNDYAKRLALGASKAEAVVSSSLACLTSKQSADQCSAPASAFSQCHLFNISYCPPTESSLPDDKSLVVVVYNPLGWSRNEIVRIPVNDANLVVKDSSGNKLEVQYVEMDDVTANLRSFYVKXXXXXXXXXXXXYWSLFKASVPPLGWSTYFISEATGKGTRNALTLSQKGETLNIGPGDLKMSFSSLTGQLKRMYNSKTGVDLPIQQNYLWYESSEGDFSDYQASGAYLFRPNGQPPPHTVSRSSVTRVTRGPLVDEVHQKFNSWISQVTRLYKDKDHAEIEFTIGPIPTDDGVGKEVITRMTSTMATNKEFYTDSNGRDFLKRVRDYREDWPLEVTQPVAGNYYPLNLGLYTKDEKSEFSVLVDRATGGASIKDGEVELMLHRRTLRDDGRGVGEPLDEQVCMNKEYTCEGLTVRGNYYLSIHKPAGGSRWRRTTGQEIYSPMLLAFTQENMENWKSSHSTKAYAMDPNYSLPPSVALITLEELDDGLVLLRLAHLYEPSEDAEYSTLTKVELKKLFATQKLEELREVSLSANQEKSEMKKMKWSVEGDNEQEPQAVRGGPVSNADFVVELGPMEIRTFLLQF
Briefly: Inhibition of jack bean alpha-mannosidase at 1 mM using p-nitrophenyl glycopyranoside preincubated for 5 mins followed by substrate addition measured after 20 mins by visible absorption spectroscopic method relative to control. In outline: as §1

Assay [3] is filed under the species Bos taurus. Briefly: Inhibition of bovine kidney alpha-L-fucosidase at 1 mM using p-nitrophenyl glycopyranoside preincubated for 5 mins followed by substrate addition measured after 20 mins by visible absorption spectroscopic method relative to control. In outline: as §1
The target of assay [4] is Beta-galactosidase (Escherichia coli) (UniProt Q8VNN2). Kind of assay: Inhibition of Escherichia coli beta-galactosidase at 1 mM using p-nitrophenyl glycopyranoside preincubated for 5 mins followed by substrate addition measured after 20 mins by visible absorption spectroscopic method relative to control. In outline: as §1
Beta-galactosidase (Escherichia coli), sequence (Q8VNN2 whole entry, looked up): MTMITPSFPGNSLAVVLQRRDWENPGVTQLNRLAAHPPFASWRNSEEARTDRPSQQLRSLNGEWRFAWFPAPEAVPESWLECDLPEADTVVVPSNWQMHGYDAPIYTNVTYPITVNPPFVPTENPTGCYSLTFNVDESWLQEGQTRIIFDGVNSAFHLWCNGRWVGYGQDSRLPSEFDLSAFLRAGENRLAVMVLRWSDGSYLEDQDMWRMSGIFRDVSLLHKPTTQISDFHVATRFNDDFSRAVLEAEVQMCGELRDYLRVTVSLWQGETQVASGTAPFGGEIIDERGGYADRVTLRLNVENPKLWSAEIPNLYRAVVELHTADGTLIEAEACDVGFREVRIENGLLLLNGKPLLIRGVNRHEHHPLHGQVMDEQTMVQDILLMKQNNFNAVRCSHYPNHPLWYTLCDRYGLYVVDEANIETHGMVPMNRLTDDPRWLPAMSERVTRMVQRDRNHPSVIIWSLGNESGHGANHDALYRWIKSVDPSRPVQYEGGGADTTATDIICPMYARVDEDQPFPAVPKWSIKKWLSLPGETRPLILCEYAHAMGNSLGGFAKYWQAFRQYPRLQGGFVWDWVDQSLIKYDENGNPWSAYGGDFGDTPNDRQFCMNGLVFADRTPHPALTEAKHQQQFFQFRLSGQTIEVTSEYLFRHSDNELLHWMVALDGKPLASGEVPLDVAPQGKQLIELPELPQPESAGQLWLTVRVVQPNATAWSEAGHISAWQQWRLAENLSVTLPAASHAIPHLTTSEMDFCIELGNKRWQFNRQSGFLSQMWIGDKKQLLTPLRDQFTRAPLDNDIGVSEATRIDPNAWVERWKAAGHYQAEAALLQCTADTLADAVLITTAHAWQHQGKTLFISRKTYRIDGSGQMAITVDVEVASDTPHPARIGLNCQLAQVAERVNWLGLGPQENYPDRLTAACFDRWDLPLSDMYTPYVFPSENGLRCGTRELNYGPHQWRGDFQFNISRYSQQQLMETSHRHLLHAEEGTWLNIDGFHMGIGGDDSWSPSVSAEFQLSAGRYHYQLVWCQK
The subject of a further assay is Saccharomyces cerevisiae. Briefly: Inhibition of yeast alpha glucosidase at 1 mM using p-nitrophenyl glycopyranoside preincubated for 5 mins followed by substrate addition measured after 20 mins by visible absorption spectroscopic method relative to control. In a few lines: as §1
The next assay has as its system Prunus dulcis. Kind of assay: Inhibition of almond beta-glucosidase at 1 mM using p-nitrophenyl glycopyranoside preincubated for 5 mins followed by substrate addition measured after 20 mins by visible absorption spectroscopic method relative to control. In outline:
as §1

Assay [5] addresses T2, Beta-galactosidase (Aspergillus oryzae) (UniProt B7VU80).
T2 sequence (whole entry): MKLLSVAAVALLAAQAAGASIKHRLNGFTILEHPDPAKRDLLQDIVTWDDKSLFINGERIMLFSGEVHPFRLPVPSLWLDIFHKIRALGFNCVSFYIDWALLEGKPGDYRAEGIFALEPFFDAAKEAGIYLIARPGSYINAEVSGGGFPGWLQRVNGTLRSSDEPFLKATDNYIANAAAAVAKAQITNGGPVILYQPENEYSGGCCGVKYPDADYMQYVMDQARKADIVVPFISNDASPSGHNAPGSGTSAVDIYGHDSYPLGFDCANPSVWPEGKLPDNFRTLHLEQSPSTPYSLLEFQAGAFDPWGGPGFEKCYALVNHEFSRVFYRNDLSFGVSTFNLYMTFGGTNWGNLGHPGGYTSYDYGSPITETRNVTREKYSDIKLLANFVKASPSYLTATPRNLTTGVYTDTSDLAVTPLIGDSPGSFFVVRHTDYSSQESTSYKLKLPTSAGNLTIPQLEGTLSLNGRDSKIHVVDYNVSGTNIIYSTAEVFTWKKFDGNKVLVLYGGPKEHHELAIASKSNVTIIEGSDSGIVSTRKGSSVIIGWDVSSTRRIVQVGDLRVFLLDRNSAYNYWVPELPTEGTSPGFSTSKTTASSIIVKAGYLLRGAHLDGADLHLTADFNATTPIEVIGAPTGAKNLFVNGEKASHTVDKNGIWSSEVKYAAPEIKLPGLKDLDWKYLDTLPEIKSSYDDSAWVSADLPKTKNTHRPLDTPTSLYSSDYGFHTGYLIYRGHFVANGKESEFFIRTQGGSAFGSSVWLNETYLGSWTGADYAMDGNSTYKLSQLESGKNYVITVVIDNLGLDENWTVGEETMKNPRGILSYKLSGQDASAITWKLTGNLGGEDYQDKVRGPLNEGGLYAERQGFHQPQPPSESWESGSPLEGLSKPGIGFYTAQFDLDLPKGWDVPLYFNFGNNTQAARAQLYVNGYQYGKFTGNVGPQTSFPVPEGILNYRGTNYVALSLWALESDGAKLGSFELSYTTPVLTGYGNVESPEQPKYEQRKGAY
Briefly: Inhibition of Aspergillus oryzae beta-galactosidase at 1 mM using p-nitrophenyl glycopyranoside preincubated for 5 mins followed by substrate addition measured after 20 mins by visible absorption spectroscopic method relative to control. In a few lines: as §1

Another assay deals with Cornu aspersum. Briefly: Inhibition of snail beta-mannosidase at 1 mM using p-nitrophenyl glycopyranoside preincubated for 5 mins followed by substrate addition measured after 20 mins by visible absorption spectroscopic method relative to control. In a few lines: as §1
For a further assay, the system named is Oryza sativa. Kind of assay: Inhibition of rice alpha-glucosidase at 1 mM using p-nitrophenyl glycopyranoside preincubated for 5 mins followed by substrate addition measured after 20 mins by visible absorption spectroscopic method relative to control. In outline: as §1
The target in another assay is Alpha-galactosidase (Coffea arabica, UniProt Q42656). Kind of assay: Inhibition of coffee beans alpha-galactosidase using p-nitrophenyl glycopyranoside preincubated for 5 mins followed by substrate addition measured after 20 mins by visible absorption spectroscopic method. In outline: (§2)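 IC50 determined only for compounds giving ≥80% inhibition at 1 mM, read from plots of % inhibition versus inhibitor concentration. p-Nitrophenyl glycopyranoside substrate (10 mM solution) at the enzyme's optimal pH, with 0.01–0.5 units/mL enzyme. 5 min rt preincubation with enzyme, then 20 min at 37 °C. Borate stop (pH 9.8), absorbance at 405 nm. Duplicates averaged.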
Alpha-galactosidase, sequence (Q42656 whole entry): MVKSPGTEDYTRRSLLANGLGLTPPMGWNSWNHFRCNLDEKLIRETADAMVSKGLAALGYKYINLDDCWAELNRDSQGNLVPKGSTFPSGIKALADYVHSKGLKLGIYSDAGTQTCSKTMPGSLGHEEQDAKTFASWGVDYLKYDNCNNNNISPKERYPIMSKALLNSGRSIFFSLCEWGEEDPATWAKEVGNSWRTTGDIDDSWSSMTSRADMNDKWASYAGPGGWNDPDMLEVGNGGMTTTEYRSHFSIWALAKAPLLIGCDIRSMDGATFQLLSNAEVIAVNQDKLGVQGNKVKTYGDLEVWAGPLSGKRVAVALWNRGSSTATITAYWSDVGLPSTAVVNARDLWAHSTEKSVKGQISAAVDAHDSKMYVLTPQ

The subject of another assay is Canavalia ensiformis. Briefly: Inhibition of jack bean beta-N-acetylglucosaminidase at 1 mM using p-nitrophenyl glycopyranoside preincubated for 5 mins followed by substrate addition measured after 20 mins by visible absorption spectroscopic method relative to control. In outline:
as §1

Assay [6] in a line: Inhibition of almond beta-glucosidase using p-nitrophenyl glycopyranoside preincubated for 5 mins followed by substrate addition measured after 20 mins by visible absorption spectroscopic method. The arrangement: species or system Prunus dulcis. In outline: as §2
The test system of a further assay is Aspergillus niger. Kind of assay: Inhibition of Aspergillus niger amyloglucosidase at 1 mM using p-nitrophenyl glycopyranoside preincubated for 5 mins followed by substrate addition measured after 20 mins by visible absorption spectroscopic method relative to control. In a few lines: as §1
The target of a further assay is T3, Beta-galactosidase (Bos taurus, UniProt Q58D55).
T3 sequence (Q58D55 whole entry): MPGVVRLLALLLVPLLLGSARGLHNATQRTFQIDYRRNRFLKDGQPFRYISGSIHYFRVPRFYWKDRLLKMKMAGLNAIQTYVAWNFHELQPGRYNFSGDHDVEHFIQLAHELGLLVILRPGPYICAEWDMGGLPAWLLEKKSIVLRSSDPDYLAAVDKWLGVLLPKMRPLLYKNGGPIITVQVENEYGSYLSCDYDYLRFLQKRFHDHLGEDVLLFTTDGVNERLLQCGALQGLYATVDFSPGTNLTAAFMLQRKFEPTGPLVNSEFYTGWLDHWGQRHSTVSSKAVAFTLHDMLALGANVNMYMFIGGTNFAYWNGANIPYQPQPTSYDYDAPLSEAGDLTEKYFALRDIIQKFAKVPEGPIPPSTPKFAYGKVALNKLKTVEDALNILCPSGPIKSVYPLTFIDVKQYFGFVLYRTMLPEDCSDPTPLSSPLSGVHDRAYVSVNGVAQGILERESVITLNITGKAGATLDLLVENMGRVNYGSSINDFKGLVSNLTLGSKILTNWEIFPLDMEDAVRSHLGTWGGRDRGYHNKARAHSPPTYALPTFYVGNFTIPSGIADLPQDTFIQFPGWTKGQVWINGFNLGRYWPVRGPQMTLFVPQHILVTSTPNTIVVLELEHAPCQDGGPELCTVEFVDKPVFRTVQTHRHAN
Briefly: Inhibition of bovine liver beta-galactosidase using p-nitrophenyl glycopyranoside preincubated for 5 mins followed by substrate addition measured after 20 mins by visible absorption spectroscopic method. In a few lines:
as §2

Assay [7] can be described thus: Selectivity ratio of IC50 for human lysosomal alpha-galactosidase A to IC50 for coffee beans alpha-galactosidase.
Assay [8] has as its target Alpha-galactosidase (Coffea arabica) (UniProt Q42656). Briefly: Inhibition of coffee beans alpha-galactosidase at 50 uM using p-nitrophenyl glycopyranoside preincubated for 5 mins followed by substrate addition measured after 20 mins by visible absorption spectroscopic method relative to control. In a few lines:
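Crude triazoles from in situ CuAAC (ascorbate/CuSO4, 24 h rt, water-diluted) were screened at 50 μM per well, assuming full conversion. Enzyme was coffee bean α-galactosidase at pH 6, 37 °C, with p-nitrophenyl glycoside substrate and 405 nm read-out. Blanks of CuSO4, ascorbate and each alkyne were run.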

The target in assay [9] is T4, Lysosomal acid glucosylceramidase (Homo sapiens, UniProt P04062).
T4 sequence (P04062 whole entry): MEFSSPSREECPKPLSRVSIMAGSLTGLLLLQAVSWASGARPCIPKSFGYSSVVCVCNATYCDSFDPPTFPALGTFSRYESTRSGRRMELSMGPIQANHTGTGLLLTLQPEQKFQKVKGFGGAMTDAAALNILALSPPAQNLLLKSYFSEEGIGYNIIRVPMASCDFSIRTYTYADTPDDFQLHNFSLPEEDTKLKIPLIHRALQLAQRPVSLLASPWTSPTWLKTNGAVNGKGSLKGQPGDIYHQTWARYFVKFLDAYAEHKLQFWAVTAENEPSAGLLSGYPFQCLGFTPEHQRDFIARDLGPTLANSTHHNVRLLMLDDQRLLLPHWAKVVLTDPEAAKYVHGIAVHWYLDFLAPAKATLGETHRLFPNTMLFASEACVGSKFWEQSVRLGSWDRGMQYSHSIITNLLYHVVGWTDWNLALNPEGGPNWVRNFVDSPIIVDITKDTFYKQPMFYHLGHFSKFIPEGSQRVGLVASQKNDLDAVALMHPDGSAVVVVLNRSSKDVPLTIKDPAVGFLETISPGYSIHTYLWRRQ
Kind of assay: Inhibition of human lysosomal beta-glucocerebrosidase using 4-methylumbelliferyl-beta-D-glucopyranoside as substrate preincubated for 45 mins followed by substrate addition measured after 30 mins by fluorescence spectroscopic method. In outline: (§3)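 Enzyme in 100 mM McIlvaine buffer pH 5.2 with 0.25% sodium taurocholate and 0.1% Triton X-100, with inhibitor. Preincubated at 0 °C for 45 min, then started with 3 mM 4-methylumbelliferyl glycoside substrate solution and incubated 30 min at 37 °C. Stopped with 400 mM glycine-NaOH pH 10.6. 4-Methylumbelliferone fluorescence read at ex 362/em 450 nm.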

The target in assay [10] is T5, Alpha-galactosidase A (Homo sapiens) (UniProt P06280).
T5 sequence (whole entry): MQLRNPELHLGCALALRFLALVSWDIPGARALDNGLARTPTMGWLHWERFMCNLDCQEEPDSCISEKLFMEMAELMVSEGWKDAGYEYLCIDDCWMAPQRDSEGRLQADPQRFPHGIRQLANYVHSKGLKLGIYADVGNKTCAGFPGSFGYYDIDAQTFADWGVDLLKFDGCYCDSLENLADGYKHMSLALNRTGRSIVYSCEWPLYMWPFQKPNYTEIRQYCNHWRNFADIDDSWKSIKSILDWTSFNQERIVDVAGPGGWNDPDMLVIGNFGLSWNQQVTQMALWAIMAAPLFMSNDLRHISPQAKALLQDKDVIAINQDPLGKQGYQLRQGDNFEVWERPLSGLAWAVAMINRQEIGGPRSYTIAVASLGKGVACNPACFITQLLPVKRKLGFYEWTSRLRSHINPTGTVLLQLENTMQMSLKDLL
Briefly: Inhibition of human lysosomal alpha-galactosidase A at 1 mM using 4-methylumbelliferyl-alpha-D-galactopyranoside as substrate preincubated for 45 mins followed by substrate addition measured after 30 mins by fluorescence spectroscopic method relative to control. In outline:
as §3

For assay [11], the species on record is Bos taurus. Kind of assay: Inhibition of bovine liver beta-glucosidase at 1 mM using p-nitrophenyl glycopyranoside preincubated for 5 mins followed by substrate addition measured after 20 mins by visible absorption spectroscopic method relative to control. In a few lines:
as §1

The source made the active and inactive calls. The rule behind the calls is not given here.

As a reminder, the inhibition is the drop in the measured response relative to a control, in per cent. The term IC50 denotes the midpoint of a concentration-inhibition curve. A high value points to lower potency.

Alpha-galactosidase (Coffea arabica), sequence (Q42656 16-378 limits assumed): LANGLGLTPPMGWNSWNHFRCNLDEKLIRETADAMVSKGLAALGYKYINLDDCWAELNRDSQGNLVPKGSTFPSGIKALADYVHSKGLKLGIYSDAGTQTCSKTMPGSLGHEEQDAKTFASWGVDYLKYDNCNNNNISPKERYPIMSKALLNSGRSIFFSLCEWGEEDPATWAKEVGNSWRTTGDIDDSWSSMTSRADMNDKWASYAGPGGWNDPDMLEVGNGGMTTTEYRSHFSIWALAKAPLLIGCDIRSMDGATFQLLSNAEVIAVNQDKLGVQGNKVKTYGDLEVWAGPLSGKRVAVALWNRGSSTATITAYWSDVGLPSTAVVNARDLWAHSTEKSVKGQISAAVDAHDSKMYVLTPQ

Turning to `O[C@@H]1[C@H](O)CN[C@@H]1CCn1cc(-c2ccccc2)nn1`, the inhibition in assay [1] came out at 89%; in the assay listed under Bos taurus [3], 49%; in assay [4] it was 60%; in the assay on Prunus dulcis, 96%; in [5], 78%. Besides, the inhibition entry (in assay [2]; in the assay with Saccharomyces cerevisiae; with Cornu aspersum; in the assay with Oryza sativa; in the assay on Canavalia ensiformis; in the assay on Aspergillus niger) was “inactive” throughout. For the same compound, the IC50 was 107 µM against Alpha-galactosidase and 11 µM in assay [6].

Consider `COc1ccc2cc(-c3cn(C[C@H]4NC[C@@H](O)[C@H]4O)nn3)ccc2c1`, for which the 50% inhibitory concentration (IC50) against Beta-galactosidase came to 42 µM; in assay [9], 19 µM; at Alpha-galactosidase it was 17 µM. Also, the Ratio IC50 in [7] worked out at 10. For the same compound, the inhibition in [8] is 64%; with Prunus dulcis, less than 50%; in assay [10] it was less than 50%; in the assay filed under Bos taurus [11] it was less than 50%.
